In brackets after ≈: the same amount, converted by molar mass. Several values for one entry are separate records, joined by “and”; a condition that tells them apart may be missing. Identical values can stand only once.
What was measured:
[1] = test system: Hep G2 cells; experiment: MTT cytotoxic assay; assay type: cell-based; conditions: for IC50: Homo sapiens, HepG2, 24 h, read-out: Hep G2 cells IC50
Summary of the method: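 Hep G2 cells (Pasteur Institute of Iran) seeded at 10,000 cells/well and grown 24 h at 37 °C, 5% CO2. Extract and fractions were tested at 12.5–200 μg/mL for 24 h. MTT was then added for 4 h at 37 °C, and formazan was dissolved in DMSO and read at 570 nm. IC50 came from plots of growth inhibition against concentration; mean ± SD of triplicates.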

[2] = DPPH radical scavenging activity assay; assay type: biochemical; conditions: 30 min at 37 °C, absorbance 517 nm; mean ± SD of triplicate
Summary of the method: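 20 µL of sample (6.25–3200 μg/mL solutions) mixed with 200 µL methanolic DPPH and kept dark at 37 °C for 30 min; absorbance read at 517 nm. Blanks held sample plus MeOH; controls held MeOH plus DPPH. Percent inhibition was calculated from control and blank absorbances. Quercetin was the standard; triplicate runs.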

[3] = ABTS radical cation scavenging assay; assay type: biochemical; conditions: absorbance 734 nm after 15 minutes; mean ± SD of triplicate
Summary of the method: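 ABTS radical cation made by mixing aqueous ABTS diammonium salt with ammonium persulfate, then kept dark at room temperature for 16 h. It was diluted with ethanol to A734 0.70 ± 0.05. 200 µL radical solution was added to 20 µL of samples at a range of concentrations, and A734 was read after 15 min. IC50 reported as mean ± SD of three replicates.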

[4] = FRAP assay; assay type: biochemical; conditions: absorbance 593 nm; mean ± SD of triplicate
Summary of the method: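 FRAP reagent: 300 mM acetate buffer pH 3.6, 10 mM TPTZ in 40 mM HCl and 20 mM FeCl3·6H2O at 10:1:1, held dark at 37 °C for 10 min. 20 µL sample (6.25–3200 μg/mL solutions) was added to 180 µL pre-warmed reagent; controls held MeOH. Absorbance was read at 593 nm, and the FRAP value was calculated against the control; triplicate analysis.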

[5] = NO radical scavenging; assay type: biochemical; conditions: for NO scavenging ability percentage: 200 μg/mL, mean ± SD of triplicate
Summary of the method: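 Sodium nitroprusside (50 µL, 10 mmol) and 50 µL MeOH were added to 50 µL sample and incubated at 25 °C for 150 min. Then 100 µL Griess reagent was added for 5 min at room temperature, and absorbance was read at 542 nm. Blanks held sample, nitroprusside and MeOH without Griess reagent. Inhibition ratio was calculated from sample, blank and control absorbances; triplicate.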

[6] = ORAC assay; assay type: biochemical; conditions: Trolox equivalents
Summary of the method: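 Blank, Trolox standard or sample (20 µL) in 75 mM potassium phosphate buffer was plated in triplicate with 200 µL of 0.96 µM fluorescein and held at 37 °C for 20 min. AAPH was then added, and fluorescence decay (ex 485/em 538 nm) was recorded every 4.5 min for 2.5 h. Values were expressed as Trolox equivalents.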

[7] = test system: Hep G2 cells; experiment: CAA assay; assay type: cell-based; conditions: Homo sapiens, HepG2, read-out: CAA IC50
Summary of the method: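 Hep G2 cells seeded at 6 × 10^4 cells/well overnight, then washed three times with PBS. Cells were incubated at 37 °C in treatment medium containing extract at various concentrations plus 25 µM DCFH-DA, then washed with PBS. AAPH was added, and fluorescence (ex 485/em 538 nm) was read every 5 min for 1 h at 37 °C. IC50 is the concentration scavenging 50% of AAPH radicals; quercetin was the standard; triplicates.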

[8] = test system: protease; experiment: Determination of protease inhibition; assay type: biochemical; conditions: casein 1%, 25 °C, 10 minutes
Summary of the method: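 Samples prepared at 1–300 µg/mL; 50 µL was combined with 200 µL of 50 mM phosphate buffer, then protease and 1% casein substrate were added. The mixture was incubated at 25 °C for 10 min and stopped with 10% trichloroacetic acid. After 21 min it was centrifuged at 895 ×g for 5 min, and supernatant absorbance was read at 280 nm. IC50 as mean ± SD of three replicates.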

DPPH IC50 [2]	ABTS IC50 [3]	FRAP IC50 [4]	IC50 [7]	Protease inhibition IC50 [8]	SMILES	Hep G2 cells IC50 ([1]; MTT, 24 h treatment, mean ± SD)	NO scavenging ability percentage [5]	ORAC TE [6]	NO scavenging ability percentage ([5]; listed as oleanolic acid)	IC50 [1]	cytotoxic effect on the Hep G2 cell line (in words) ([1]; MTT)	NO scavenging [5]	ORAC TE ([6]; listed as rosmarinic acid)	NO scavenging ability percentage ([5]; listed as ursolic acid)
–	–	–	–	–	N.N.[Cl][Pt][Cl] [Cisplatin, reference compound]	12.65 ± 0.78 µg/mL	–	–	–	–	–	–	–	–
26.51 ± 0.06 µg/mL	26.35 ± 0.03 µg/mL	18.53 ± 0.12 µg/mL	38.9 ± 0.87 µg/mL (≈ 129 µM)	–	O=c1c(O)c(-c2ccc(O)c(O)c2)oc2cc(O)cc(O)c12 [Quercetin, quercetin, reference compound]	–	89.96 ± 0.01%	1.06 TE	–	–	–	–	–	–
>2000 µg/mL	>2000 µg/mL	198.86 ± 1.49 µg/mL	> 200 µg/mL	28.0 ± 0.2 µg/mL	CC1(C)CC[C@]2(C(=O)O)CC[C@]3(C)C(=CC[C@@H]4[C@@]5(C)CC[C@H](O)C(C)(C)[C@@H]5CC[C@]43C)[C@@H]2C1 [Oleanolic acid]	–	48.82 ± 0.91%	0.46 TE	48.82%	123 ± 8.84 µg/mL (≈ 270 µM)	low antiproliferative effect	–	–	–
33.48 ± 0.52 µg/mL	87.31 ± 0.68 µg/mL	42.62 ± 0.86 µg/mL	> 200 µg/mL	22.4 ± 0.1 µg/mL	C[C@@H]1O[C@@H](OC[C@H]2O[C@@H](Oc3c(-c4ccc(O)c(O)c4)oc4cc(O)cc(O)c4c3=O)[C@H](O)[C@@H](O)[C@@H]2O)[C@H](O)[C@H](O)[C@H]1O [Rutin, Quercetin-3-O-rutoside]	–	81.30 ± 0.37%	0.83 TE	–	63.9 ± 0.96 µg/mL (≈ 105 µM)	–	–	–	–
28.39 ± 0.75 µg/mL	39.52 ± 0.72 µg/mL	31.87 ± 0.67 µg/mL	171 µg/mL (≈ 475 µM)	17.0 ± 0.3 µg/mL	O=C(/C=C/c1ccc(O)c(O)c1)O[C@H](Cc1ccc(O)c(O)c1)C(=O)O [Rosmarinic acid]	–	71.44 ± 0.37% and 71.44 ± 1.04%	0.60 TE	–	47.8 ± 5.87 µg/mL (≈ 133 µM)	–	71.44 ± 1.04 µg/mL	0.6 TE	–
>2000 µg/mL	>2000 µg/mL	298.51 ± 1.76 µg/mL	184 ± 9.25 µg/mL (≈ 402 µM)	24.5 ± 0.1 µg/mL	C[C@H]1[C@H](C)CC[C@]2(C(=O)O)CC[C@]3(C)C(=CC[C@@H]4[C@@]5(C)CC[C@H](O)C(C)(C)[C@@H]5CC[C@]43C)[C@H]12 [Ursolic acid]	–	55.52 ± 0.43%	0.31 TE	–	> 200 µg/mL	–	–	–	55.52%

Reference: PMC12040637 (Iranian Biomedical Journal, 2024)
